Shown are actives, neighbours in structure and some others; about 3.5% of the full set was active somewhere.
PAFAH1B2 FP inh – inhibitors of human PAFAH1B2; inhibition, % at 3.39 µM; recombinant PAFAH1B2, FP-rhodamine activity probe, fluorescence polarization; P68402; hit rate 1.2% among 340,000; AID 492953;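 active = inhibition above the mean of all tested compounds plus 3 SD, cut at about 24% in these data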;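 note: 0% = enzyme with DMSO and 100% = wells lacking PAFAH1B2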
Target sequence (P68402 whole entry, looked up): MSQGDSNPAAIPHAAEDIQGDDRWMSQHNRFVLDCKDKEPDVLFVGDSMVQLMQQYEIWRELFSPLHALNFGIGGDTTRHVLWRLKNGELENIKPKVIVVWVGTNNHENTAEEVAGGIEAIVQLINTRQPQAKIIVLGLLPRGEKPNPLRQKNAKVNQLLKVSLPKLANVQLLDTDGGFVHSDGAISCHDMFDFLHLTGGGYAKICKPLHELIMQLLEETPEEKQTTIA
PAFAH1B3 inh – PAFAH1B3 (human) inhibition; inhibition, % at 3.39 µM; recombinant PAFAH1B3, FP-rhodamine probe, fluorescence polarization; hit rate 0.28% among 340,000; Q15102; AID 492972;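 active = inhibition above the screen-wide average of all tested compounds plus 3 SD, cut at about 25% in these data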;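 note: 0% = enzyme with DMSO only and 100% = wells lacking PAFAH1B3 protein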
Target sequence (Q15102 whole entry, looked up): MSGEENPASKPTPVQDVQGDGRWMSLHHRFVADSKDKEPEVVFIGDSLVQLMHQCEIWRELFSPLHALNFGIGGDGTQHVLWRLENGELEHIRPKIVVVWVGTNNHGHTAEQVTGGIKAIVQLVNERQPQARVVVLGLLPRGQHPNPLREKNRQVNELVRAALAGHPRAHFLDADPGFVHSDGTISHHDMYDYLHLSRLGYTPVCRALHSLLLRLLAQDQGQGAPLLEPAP
PREPL inh – human PREPL enzyme inhibition; recombinant PREPL, fluorescence polarization activity-based probe; hit rate 0.68% among 320,000; inhibition, % at 5.96 µM; in the data active = inhibition above about 43%;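 note: 0% = enzyme with DMSO and 100% = wells lacking enzyme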
PAFAH2 inh – inhibitors of human PAFAH2; recombinant PAFAH2, FP-rhodamine activity probe, fluorescence polarization; hit rate 0.99% among 340,000; AID 492956; inhibition, % at 3.39 µM;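 active = inhibition above the mean over all tested compounds plus 3 SD, cut at about 30% in these data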;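 note: inhibitors block probe labeling of enzyme so polarization drops; 0% = enzyme with DMSO and 100% = wells lacking PAFAH2 protein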
pPAFAH FP inh – pPAFAH (human) enzyme inhibition | inhibition, % at 3.39 µM | Q13093 | hit rate 1.5% among 330,000 | recombinant pPAFAH, FP-rhodamine probe fluorescence polarization;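 active = inhibition above the mean inhibition across the screen plus 3 SD, cut at about 25% in these data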;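 note: inhibitors block binding of the rhodamine activity-based probe so polarization drops; 0% = enzyme with DMSO and 100% = wells lacking pPAFAH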
Apaf-1 inh – inhibitors of human Apaf-1 apoptosome | O14727 | reconstituted apoptosome caspase-3 activity, DEVD-Rh110 fluorescence | inhibition, % at 20 µM | hit rate 0.71% among 330,000 | AID 489030; active = inhibition of at least 40% at 20 µM;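 note: plate controls were DMSO wells for no effect and DEVD-CHO caspase inhibitor wells for full effect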
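Material: cell-free apoptosome with Apaf-1, procaspase-3 and caspase-9; Buffer or medium: Hepes pH 7.5 with detergent and BSA; Reagent: cytochrome c trigger plus (Z-DEVD)2-Rh110 caspase-3 substrate; Times: compound with Apaf-1, dATP, procaspase-3 30 min, then 50 min reaction, room temperature; Technique: Rh110 fluorescence intensity.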
An asterisk follows results filed as active; / = no result shown; + = active, no number.

SMILES | PAFAH1B2 FP inh | PAFAH1B3 inh | PREPL inh | PAFAH2 inh | pPAFAH FP inh | Apaf-1 inh
O=C(O)CCCNc1cc(N2CCC3(CC2)OCCO3)c2noc3c2c1C(=O)c1ccccc1-3 | / | / | 30 | / | 76* | -11
N=C1/C(=C\c2ccc(-c3ccc(C(=O)O)cc3)o2)C(=O)N=C2SC=C(c3ccccc3)N12 | 28* | 25 | / | 34* | / | /
CCS(=O)(=O)C1=NN2C(=N)/C(=C\c3ccc(OC(=O)c4ccco4)c(OC)c3)C(=O)N=C2S1 | -4 | -7 | 51* | 9 | 5 | -3
COc1cc(NC(=O)c2cccnc2)ccc1NC(=O)c1ccccc1Cl | -1 | 2 | 4 | 1 | 7 | 1
COc1ccc(S(=O)(=O)N(C)c2ccc(C(=O)NCc3ccccn3)cc2)cc1 | 4 | 8 | 5 | -2 | -4 | 1
O=C(COC(=O)C12CC3CC(CC(Cl)(C3)C1)C2)Nc1ccc2[nH]c(=O)[nH]c2c1 | 28* | 5 | -2 | 7 | 6 | -2
COc1ccc(N2CC(C(=O)N[C@@H](CC(C)C)C(=O)NC3CCCCC3)CC2=O)cc1 (some centres undefined) | 2 | 10 | 9 | -4 | 2 | 8
CCOC(=O)C1CCN(C(=S)Nc2cc(OC)c(OC)cc2C(=O)OC)CC1 | 0 | 9 | 14 | 4 | -1 | 3
Cc1ccc(S(=O)(=O)N(CC(=O)NCc2ccncc2)Cc2ccc(F)cc2)cc1 | 3 | -4 | 5 | -13 | 0 | 2
CCOc1cc(CNc2ccc(S(N)(=O)=O)cc2)cc(Cl)c1OC | -2 | -1 | -5 | -5 | 7 | 3
O=C(COC(=O)c1ncc(Cl)c(Cl)c1Cl)Nc1ccccc1OC(F)F | 3 | 9 | 3 | 1 | 25* | 12
COc1ccc(N2CCN(C(=O)c3ccc(N(C)S(=O)(=O)c4ccc(C)cc4)cc3)CC2)cc1 | -2 | 4 | 18 | 4 | 9 | 10
CN(C)C(=O)C(OC(=O)c1ccc2ccccc2n1)c1ccccc1 (centres undefined) | 4 | 11 | 2 | 2 | 0 | 2
O=C(Nc1ccccc1Cl)ON=C1c2ccccc2-c2ccccc21 | 3 | 26* | 13 | -1 | -5 | 8
CCOC(=O)CC1NCCc2c1[nH]c1ccc(OC)cc21 (centres undefined) | 2 | 9 | 12 | 0 | -1 | 6
Cc1ccc2c(c1)c1c3n2CC(=C2C(=O)OC(C)(C)OC2=O)NC3CCC1 (centres undefined) | 3 | 13 | 39 | 22 | 29* | 6
CN(CC(=O)Nc1ccccc1Br)C(=O)c1cc([N+](=O)[O-])ccc1N1CCOCC1 | 176* | + | 19 | 139* | 2 | 5
O=c1[nH]cnc2c1c(-c1ccccc1)cn2-c1ccccc1 | -1 | 9 | 11 | 5 | 20 | 12
O=C(OCC(=O)N(C1CCCCC1)C1CCCCC1)c1ccc(Cl)nc1 | -2 | 0 | 7 | 1 | 5 | 12
COc1cc(C#Cc2c(-c3cncn3C)n(C)c3ccc(-c4cnc(N5CCOCC5)nc4)cc23)cc(OC)c1 | -4 | 14 | 33 | 1 | 9 | 33
CCC(C(=O)c1ccc2ncccc2c1)c1ccccc1 (centres undefined) | 25* | 10 | -24 | 10 | 2 | -3
Cc1ccc(-c2csc(NCCn3c(C)nc4cc(C(F)(F)F)ccc43)n2)cc1 | 37* | 5 | 26 | 1 | 4 | 10
CCN1C(=O)c2ccccc2S(=O)(=O)c2ccc(C(=O)NCCOC)cc21 | 4 | 14 | 11 | -7 | -3 | 7
CCN1CCN(c2ccc(NC(=O)CCc3c(C)nc4c(-c5ccccc5)c(C)nn4c3C)cc2)CC1 | 3 | 9 | 14 | 3 | 6 | 48*
NS(=O)(=O)c1cccc(NC(=O)CC23CC4CC(C2)CC(CC(=O)Nc2cccc(S(N)(=O)=O)c2)(C4)C3)c1 | 36* | 7 | -11 | -4 | 6 | 6
COC(=O)c1ccc(CSc2nc3scc(-c4cccs4)c3c(=O)[nH]2)o1 | 11 | 6 | 1 | 16 | 29* | -4
NC(=O)CSc1nnc(NC(=O)C23CC4CC(CC(C4)C2)C3)s1 | 28* | 3 | 1 | 8 | 8 | 0
